These results are taken from PMC7680388 (Cell chemical biology, 2020).

One test relates to SK-MEL-5 cells. The format is cell-based, Homo sapiens. As to conditions: endogenous Rpn13 depleted by UTR siRNA; Fig. 6E. Summed up:
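SK-MEL-5 endogenous Rpn13 was depleted with UTR-targeting siRNA (50 nM) for 24 h. Cells at 70–80% confluency were then transfected with 2 μg wild-type or Q337A/Q338A FLAG-Rpn13 plasmid (Omnifect) per 6-well. Test compound was given at graded concentrations for 24 h. CellTiter-Glo 2.0 luminescence was normalized to vehicle, in technical triplicate and biological duplicate, with SD reported.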

The next test has as its system Rpn13-Uch37 interaction. Particulars: ref VanderLinden et al., 2015; cited from earlier work.
The target in a further test is T1, Uch37 (Homo sapiens, UniProt Q9Y5K5).
T1 sequence (Q9Y5K5 1-329): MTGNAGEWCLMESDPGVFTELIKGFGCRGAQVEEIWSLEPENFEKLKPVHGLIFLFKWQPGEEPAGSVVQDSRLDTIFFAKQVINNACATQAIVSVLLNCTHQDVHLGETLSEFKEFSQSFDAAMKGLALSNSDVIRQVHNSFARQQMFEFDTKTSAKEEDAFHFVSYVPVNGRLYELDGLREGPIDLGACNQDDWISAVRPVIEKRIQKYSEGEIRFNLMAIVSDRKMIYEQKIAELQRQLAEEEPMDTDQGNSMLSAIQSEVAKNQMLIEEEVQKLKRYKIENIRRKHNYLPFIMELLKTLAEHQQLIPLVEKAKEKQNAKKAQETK
As to conditions: ref VanderLinden et al., 2015; cited from earlier work.

B1: Rpn13Q337A/Q338A: Rpn13 double mutant defective in Uch37 activation, FLAG-tagged, expressed from plasmid (protein, UniProt Q16186 2-407, looked up, variant Q337A Q338A)
Proteasomal ubiquitin …: TTSGALFPSLVPGSRGASNKYLVEFRAGKMSLKGTTVTPDKRKGLVYIQQTDDSLIHFCWKDRTSGNVEDDLIIFPDDCEFKRVPQCPSGRVYVLKFKAGSKRLFFWMQEPKTDQDEEHCRKVNEYLNNPPMPGALGASGSSGHELSALGGEGGLQSLLGNMSHSQLMQLIGPAGLGGLGGLGALTGPGLASLLGSSGPPGSSSSSSSRSQSAAVTPSSTTSSTRATPAPSAPAAASATSPSPAPSSGNGASTAASPTQPIQLSDLQSILATMNVPAGPAGGQQVDLASVLTPEIMAPILANADVQERLLPYLPSGESLPQTADEIQNTLTSPQFAAALGMFSAALASGQLGPLMCQFGLPAEAVEAANKGDVEAFAKAMQNNAKPEQKEGDTKDKKDEEEDMSLD
modifications: FLAG tag
Consider B1, for which the “viability upon expression of Rpn13 double mutant” value with SK-MEL-5 cells is reported as “no significant effect on viability”. In addition, the “effect of mutations on physical interaction with Uch37” value in the test on Rpn13-Uch37 interaction is on record as “the mutations do not affect the physical interaction of the two proteins”. In addition, the “stimulation of Uch37 relative to wild-type Rpn13” value with Uch37 was “about 30%”.
